One block for each compound: values may come before it. Calls of active or inactive are those of the source. No cut-off for these calls is given here.
Columns and labels:
[1] = Oral bioavailability in Sprague-Dawley rat at 3 mg/kg by HPLC-MS method; format: ADME, organism-based; conditions: in vivo
In short: (§1)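 Male rats (330−380 g, 9−10 weeks), jugular vein cannula implanted 1 day before, fasted. 3 mg/kg given iv or orally (n = 3) in DMA/PEG400 30/70 v/v. Blood (150 μL) drawn at 0, 2, 5 (iv only), 15, 30 min and 1, 2, 4, 6, 8, 12, 24 h; plasma analysed by HPLC-MS; noncompartmental analysis.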

[2] = AUC (0 to infinity) in Sprague-Dawley rat at 3 mg/kg, po by HPLC-MS method; format: ADME, organism-based; parameters: dose 3 mg/kg, route oral, time infinity; conditions: plasma
In short: (§2)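 Male rats (330−380 g, 9−10 weeks old), jugular vein cannulated 1 day before dosing, fasted; 3 mg/kg iv or oral in DMA/PEG400 (30/70, v/v), n = 3. Blood (150 μL) drawn at 0, 2, 5 (iv only), 15, 30 min and 1, 2, 4, 6, 8, 12, 24 h, kept on ice; plasma analysed by HPLC-MS; noncompartmental analysis.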

[3] = Tmax in Sprague-Dawley rat at 3 mg/kg, po by HPLC-MS method; format: ADME, organism-based; parameters: dose 3 mg/kg, route oral; conditions: in vivo; in short: as §1
[4] = Cmax in Sprague-Dawley rat at 3 mg/kg, po by HPLC-MS method; format: ADME, organism-based; parameters: dose 3 mg/kg, route oral; conditions: in vivo; in short: as §1
[5] = Apparent elimination half life in Sprague-Dawley rat at 3 mg/kg, po by HPLC-MS method; format: ADME, organism-based; parameters: dose 3 mg/kg, route oral; conditions: in vivo, read-out: betat1/2(app) (converted); in short: as §1
[6] = AUC (0 to infinity) in Sprague-Dawley rat at 3 mg/kg, iv by HPLC-MS method; format: ADME, organism-based; parameters: time infinity, dose 3 mg/kg, route intravenous; conditions: plasma; in short: as §2
[7] = Volume of distribution at steady state in Sprague-Dawley rat at 3 mg/kg, iv by HPLC-MS method; format: ADME, organism-based; parameters: dose 3 mg/kg, route intravenous; conditions: in vivo, read-out: Vdss; in short: as §1
[8] = Clearance in Sprague-Dawley rat at 3 mg/kg, iv by HPLC-MS method; format: ADME, organism-based; parameters: dose 3 mg/kg, route intravenous; conditions: in vivo; in short: as §1
[9] = Apparent elimination half life in Sprague-Dawley rat at 3 mg/kg, iv by HPLC-MS method; format: ADME, organism-based; parameters: dose 3 mg/kg, route intravenous; conditions: in vivo, read-out: betat1/2(app) (converted); in short: as §1
[10] = tested on: Transmissible gastroenteritis virus; assay: Antiviral activity against Transmissible gastroenteritis virus infected in ST cells assessed as reduction in caspase-3 activation pre-treated before virus infection measured 16 hrs post virus infection by Western blotting; format: functional, organism-based
In short: (§3)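 ST cells pretreated with compound, then infected with TGEV. Western blot for nucleocapsid (N) protein, caspase 3 (cleavage of procaspase 3) and GAPDH at 16 hpi. Representative of at least three independent experiments.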

[11] = tested on: Transmissible gastroenteritis virus; assay: Antiviral activity against Transmissible gastroenteritis virus infected in ST cells assessed as reduction in N-protein expression pre-treated before virus infection measured 16 hrs post virus infection by Western blotting; format: functional, organism-based; in short: as §3
[12] = tested on: RAW264.7; assay: Reduction in LPS/INFgamma-induced COX2 protein expression in mouse RAW264.7 cells incubated for 20 hrs by Western blotting; format: functional, cell-based
In short: (§4)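 LPS/IFNγ-stimulated RAW264.7 cells treated with compound for 20 h. iNOS, COX-2 and GAPDH detected by Western blot; representative of at least three independent experiments.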

[13] = tested on: RAW264.7; assay: Reduction in LPS/INFgamma-induced iNOS protein expression in mouse RAW264.7 cells incubated for 20 hrs by Western blotting; format: functional, cell-based; in short: as §4
[14] = tested on: A549; assay: Induction of c-Jun protein accumulation in human A549 cells incubated for 24 hrs by Western blotting; format: functional, cell-based
[15] = tested on: A549; assay: Down regulation of cyclin A2 expression in human A549 cells incubated for 24 hrs by Western blotting; format: functional, cell-based
[16] = tested on: NCI-H460; assay: Induction of c-Jun protein accumulation in human NCI-H460 cells incubated for 24 hrs by Western blotting; format: functional, cell-based
[17] = tested on: NCI-H460; assay: Down regulation of cyclin A2 expression in human NCI-H460 cells incubated for 24 hrs by Western blotting; format: functional, cell-based
[18] = tested on: MCF7; assay: Induction of c-Jun protein accumulation in human MCF7 cells incubated for 24 hrs by Western blotting; format: functional, cell-based
[19] = tested on: MCF7; assay: Down regulation of cyclin A2 expression in human MCF7 cells incubated for 24 hrs by Western blotting; format: functional, cell-based
[20] = tested on: Transmissible gastroenteritis virus; assay: Antiviral activity against Transmissible gastroenteritis virus infected in ST cells pre-treated 2 hrs before virus infection measured 6 hrs post virus infection by immunofluorescent assay; format: functional, organism-based; conditions: Alphacoronavirus 1, ST
In short: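 ST cells, with or without 2 h compound pretreatment (10 concentrations), infected with TGEV at MOI 10. Immunofluorescence with anti-spike and anti-nucleocapsid antibodies at 6 hpi. EC50 from dose–response curves, mean of at least three experiments, each in duplicate.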

[21] = Growth inhibition of human HONE1 cells; format: functional
In short: (§5)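 Cells seeded per well: NUGC-3 4500, HONE-1 6000, MCF-7 6500, NCI-H460 2500, HepG2 10000, A549 5000; A549 grown in RPMI 1640 with 2 g/L NaHCO₃, 2 mM L-glutamine and 10% FBS. GI₅₀ = concentration giving 50% growth inhibition, mean of at least three experiments each in duplicate. Paclitaxel served as positive control.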

[22] = tested on: NUGC-3; assay: Growth inhibition of human NUGC3 cells; format: functional; in short: as §5
[23] = tested on: NCI-H460; assay: Growth inhibition of human NCI-H460 cells; format: functional; in short: as §5
[24] = tested on: MCF7; assay: Growth inhibition of human MCF7 cells; format: functional; in short: as §5
[25] = tested on: A549; assay: Growth inhibition of human A549 cells; format: functional; in short: as §5
[26] = tested on: HepG2; assay: Growth inhibition of human HepG2 cells; format: functional; in short: as §5
[27] = AUC (0 to infinity) in Sprague-Dawley rat at 1.5 mg/kg, po by HPLC-MS method; format: ADME, organism-based; parameters: time infinity, dose 1.5 mg/kg, route oral; conditions: plasma
In short: (§6)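 Male rats (330−380 g, 9−10 weeks old) fitted with a jugular vein cannula 1 day before dosing and fasted; 1.5 mg/kg given iv or orally in DMA/PEG400 (50/50, v/v), n = 3. Blood (150 μL) drawn at 0, 2, 5 (iv only), 15, 30 min and 1, 2, 4, 6, 8, 12, 24 h. Plasma analysed by HPLC-MS; parameters by noncompartmental analysis.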

[28] = Tmax in Sprague-Dawley rat at 1.5 mg/kg, po by HPLC-MS method; format: ADME, organism-based; parameters: dose 1.5 mg/kg, route oral; conditions: in vivo; in short: as §6
[29] = Cmax in Sprague-Dawley rat at 1.5 mg/kg, po by HPLC-MS method; format: ADME, organism-based; parameters: dose 1.5 mg/kg, route oral; conditions: in vivo; in short: as §6
[30] = Apparent elimination half life in Sprague-Dawley rat at 1.5 mg/kg, po by HPLC-MS method; format: ADME, organism-based; parameters: dose 1.5 mg/kg, route oral; conditions: in vivo, read-out: betat1/2(app) (converted); in short: as §6
[31] = AUC (0 to infinity) in Sprague-Dawley rat at 1.5 mg/kg, iv by HPLC-MS method; format: ADME, organism-based; parameters: time infinity, dose 1.5 mg/kg, route intravenous; conditions: plasma; in short: as §6
[32] = Volume of distribution at steady state in Sprague-Dawley rat at 1.5 mg/kg, iv by HPLC-MS method; format: ADME, organism-based; parameters: dose 1.5 mg/kg, route intravenous; conditions: in vivo, read-out: Vdss; in short: as §6
[33] = Clearance in Sprague-Dawley rat at 1.5 mg/kg, iv by HPLC-MS method; format: ADME, organism-based; parameters: dose 1.5 mg/kg, route intravenous; conditions: in vivo; in short: as §6
[34] = Apparent elimination half life in Sprague-Dawley rat at 1.5 mg/kg, iv by HPLC-MS method; format: ADME, organism-based; parameters: dose 1.5 mg/kg, route intravenous; conditions: in vivo, read-out: betat1/2(app) (converted); in short: as §6
[35] = Oral bioavailability in Sprague-Dawley rat at 1.5 mg/kg by HPLC-MS method; format: ADME, organism-based; conditions: in vivo; in short: as §6

Compound: CCN1CCc2c(c3cc(OC)c(OC)cc3c3cc(OC)ccc23)C1
bioavailability [1]: 105%
AUC(0-inf) [2]: 2470 ng·h/mL
Tmax [3]: 0.3 h
Cmax [4]: 535 ng/mL
half-life [5]: 6.3 h
AUC(0-inf) [6]: 2320 ng·h/mL
Vd [7]: 5.1 L/kg
clearance [8]: 20 mL/min/kg
half-life [9]: 16 h
Activity [10]: Active
Activity [11]: Active
Activity [12]: Active
Activity [13]: Active
Activity [14]: Active
Activity [15]: Active
Activity [16]: Active
Activity [17]: Active
Activity [18]: Active
Activity [19]: Active
EC50 [20]: 580 nM
GI50 [21]: 570 nM
GI50 [22]: 320 nM
GI50 [23]: 300 nM
GI50 [24]: 370 nM
GI50 [25]: 400 nM
GI50 [26]: 660 nM

AUC(0-inf) [27]: 453 ng·h/mL
Tmax [28]: 4.3 h
Cmax [29]: 39 ng/mL
half-life [30]: 7.6 h
AUC(0-inf) [31]: 448 ng·h/mL
Vd [32]: 12.4 L/kg
clearance [33]: 37.6 mL/min/kg
half-life [34]: 4.6 h
bioavailability [35]: 54.3%
Compound: COc1cc2c(cc1OC)[C@@H]1[C@@H](O)[C@@H]3CCC(=O)N3C[C@@H]1c1cc(OC)c(OC)cc1-2 [TYLOPHOVATINE C]
